# Assay outcomes (PubChem)
# Shown are actives, neighbours in structure and some others; about 0.98% of the full set was active somewhere.
# Yeast lifespan up – extends the lifespan of yeast; S. cerevisiae growth with nicotinamide, OD615; deaD strain in restrictive glucose medium; inhibition of the nicotinamide effect, % at 10 µM; actives 0.68% (n = 130,000); AID 775;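 active = inhibition above a set limit, placed 3 SD over the median of all compounds, cut at about 26% in these data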;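 also: 0% = nicotinamide-treated wells and 100% = cells grown without nicotinamide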
#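 System: Modified budding yeast, DeaD strain | Buffer or medium: Restrictive glucose medium | Also added: 1.5 mM nicotinamide | Doses: 10 µM single point, 0.25% DMSO | Schedule: 48 h compound exposure at 30 °C, humidified | Detection: Absorbance at 615 nm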
# Yeast growth inh – yeast BB579 growth reduction in restrictive medium; S. cerevisiae BB579 growth, OD615, 48 h; inhibition, % at 10 µM; actives 0.51% (n = 140,000); AID 804;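 active = inhibition above a set limit, 3 SD over the mean compound inhibition, cut at about 44% in these data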
#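 System: DeaD yeast strain BB579; buffer or medium: CSMM-D dextrose restrictive medium; technique: OD at 615 nm; schedule: 4 h cell preincubation, 48 h compound exposure, 30 °C humidified; doses: single 10 µM dose; controls: amphotericin B 10 µg/mL, positive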
# S1P3 antagonist – antagonists of human S1P3 receptor. Q99500. CHO S1P3 NFAT-BLA reporter, FRET fluorescence, antagonist mode. inhibition, % at 4.98 µM. actives 0.27% (n = 170,000). AID 485;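 active = inhibition above the plate cutoff, the mean inhibition of test wells on that plate plus 3 SD, cut at about 28% in these data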;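 also: cells challenged with S1P at its EC80 of 0.8 µM; blue over green emission ratio from cleaved BLA substrate after 4 h stimulation; 0% = S1P-stimulated wells and 100% = unstimulated DMSO-only wells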
# Target sequence (Q99500 whole entry, looked up): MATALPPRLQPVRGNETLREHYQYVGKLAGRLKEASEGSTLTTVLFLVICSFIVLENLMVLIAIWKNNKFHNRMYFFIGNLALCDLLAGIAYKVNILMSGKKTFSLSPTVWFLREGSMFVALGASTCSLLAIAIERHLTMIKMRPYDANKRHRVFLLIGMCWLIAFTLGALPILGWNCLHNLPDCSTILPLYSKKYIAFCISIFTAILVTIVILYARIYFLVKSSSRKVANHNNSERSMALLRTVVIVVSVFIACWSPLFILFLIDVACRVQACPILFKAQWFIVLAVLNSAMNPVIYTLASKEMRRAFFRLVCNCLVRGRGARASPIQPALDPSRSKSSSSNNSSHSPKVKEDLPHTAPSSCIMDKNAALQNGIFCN
# * marks the source's active call; other numbers are inactive results; . = no result given.
SMILES,Yeast lifespan up,Yeast growth inh,S1P3 antagonist
c1ccc(-n2cnc3cc(NCc4cccs4)ccc32)cc1,-19.6,-22.0,.
CCCCCC1CC1C(=O)N/N=C/c1ccc(N(C)C)cc1 (stereo unspecified),41.7*,-35.6,.
Cc1cc(C(=O)NCc2cccs2)cs1,-8.4,-30.4,16.5
Cc1nc(Nc2c(Cl)cccc2Cl)sc1C(=O)Nc1ccccc1,7.4,-35.8,12.9
CC1CCCC(C)N1C(=O)CSc1nnc(-c2cccs2)o1 (stereo unspecified),-8.3,-30.2,-3.3
CCc1ccc(OCC(=O)c2c(O)c3ccccc3oc2=O)cc1,.,.,-13.1
CC(=O)NNC(=S)NC(=O)c1ccc(C)cc1,.,.,-5.5
CCC1(CC)C(=O)NN(c2ccccc2)C1=O,.,-21.8,.
O=C(NN1C(=O)c2ccccc2C1=O)C1C2CCCCC21 (stereo unspecified),40.9*,-18.1,-7.1
CCCCC(=O)Nc1cccc(C(=O)Nc2ccccc2C(=O)O)c1,.,.,-8.3
Oc1c(Cl)cc(Cl)c2c1NCCC2,-26.1,98.7*,5.7
COc1ccccc1CC(=O)Nc1ccc2nc(C)sc2c1,-6.0,1.9,1.4
O=c1[nH]c2ccc(S(=O)(=O)Nc3ccc(-c4nnc5n4CCCCC5)cc3)cc2o1,-15.5,-29.9,65.8*
CCNCCNC(=O)c1c(O)c2ccccc2n(CC)c1=O,43.6,-44.6,-9.1
CCN(CC)CCOC(=O)c1ccc(NC(=O)CNC(=O)C2CCCCC2)cc1,3.5,-10.2,0.2
COc1cc2c(cc1OC)CN(C(=S)Nc1c(C)cccc1C)CC2,7.8,-28.8,-3.1
O=C(c1cc2ccccc2o1)c1nc2c(n1O)CCCCC2,0.2,-35.4,-16.5
Cc1sc2ncn(CC(=O)Nc3cccc(S(N)(=O)=O)c3)c(=O)c2c1-c1ccccc1,.,.,2.2
COc1cc2[nH]c(=O)n(CCC(=O)N3CCC(N4CCCCC4)CC3)c(=O)c2cc1OC,-18.3,-60.7,.
COC(=O)/C(=C1/Oc2cc3c(cc2S1)OCO3)C(F)(F)F,37.1*,-58.0,-37.5
O=C(C1=C[C@H](c2csc3ccccc23)C[C@H](OCc2ccc(CO)cc2)O1)N1CCN(Cc2ccc3c(c2)OCO3)CC1,.,.,0.4
Cn1nc(C(=O)NCc2ccccc2)c2ccccc2c1=O,-10.7,-36.5,-10.2
CCN(CC)S(=O)(=O)c1cc(NS(=O)(=O)c2c(Cl)cccc2Cl)ccc1C,27.7*,-52.2,-2.7
COCCCn1c(SCC(=O)Nc2nnc(C)s2)nnc1-c1ccoc1C,59.6*,-6.9,1.1
C(=N\c1ncnc2sccc12)/NOCc1ccccc1,-3.2,70.1*,.
SMILES,Yeast lifespan up,Yeast growth inh,S1P3 antagonist
COc1cc(C(=O)NC(=S)NNC(=O)c2cnccn2)cc(OC)c1OC,8.7,88.1*,4.4
COc1ccc(C2CC(c3ccc4ccccc4c3)=NN2C(=O)CN2C(=O)CCC2=O)cc1 (stereo unspecified),.,.,-9.1
CC1=C(/C=C/C(=O)O)C(C)(C)CCC1,28.2*,-1.8,.
CCc1ccc(S(=O)(=O)NCCc2cn3ccsc3n2)s1,11.3,46.5*,-9.8
COc1ccc(-c2nnc3sc(CN4C(=O)c5ccccc5C4=O)nn23)cc1,.,.,16.8
O=[N+]([O-])/C=C/c1c(OCc2ccccc2)ccc2ccccc12,13.9,-49.8,.
Cc1ccc(-c2cc(=O)c3ccccc3[nH]2)cc1,0.0,-9.8,-9.3
O=[N+]([O-])c1cc(-c2ccc(C(=S)N3CCOCC3)o2)ccc1Cl,.,.,2.9
Nc1nnc(CCS(=O)(=O)c2cc(Cl)ccc2Cl)s1,-17.1,9.5,76.7*
COc1ccccc1CNC(=O)COC(=O)Cc1c(F)cccc1Cl,.,.,8.4
Oc1c(Br)cc(Br)cc1/C=N/c1nc2c(s1)CCCC2,-14.9,99.3*,.
NC(=O)c1cc(C(=O)c2ccc(Cl)cc2Cl)c[nH]1,.,.,-1.8
O=C(/C=C/N1CCOCC1)c1ccc(-c2ccccc2)cc1,-31.6,98.6*,6.8
Cn1c(CCNC(=O)C2CCCCC2)nc2cc(NC(=O)c3cccs3)ccc21,.,.,-2.0
CC/C(=C1/C(=O)CC(C)(C)C(C(=O)OC)C1=O)N1CCCC1 (stereo unspecified),29.8*,-21.2,-7.4
Clc1ccc(CON/C=N/c2ncnc3sccc23)cc1,-28.9,5.8,.
CCc1oc2ccccc2c1C(=O)c1cc(Br)c(O)c(Br)c1,-0.7,82.0*,2.9
COc1ccc(CCN2C(=NC(C)=O)SC3CS(=O)(=O)CC32)cc1OC (stereo unspecified),.,.,-2.4
CNC(=S)NCc1ccc2[nH]c(C)cc2c1,.,.,-8.0
COc1ccc(O)c(C(=O)CC(=O)c2ccc(F)cc2)c1,-22.2,-2.2,20.0
COc1cc(/C=N/n2c(C)nnc2C)cc(OC)c1OC,-11.8,-37.8,.
Cn1nnnc1SCCNCc1ccccc1F,-0.5,29.2,.
CCOC(=O)/C(C#N)=C1\SS/C(=C(/C#N)C(=O)OCC)S1,.,.,-18.1
O=C(NNC(=S)NC(=O)c1cccnc1)c1ccc(Cl)cc1,43.1,-18.5,.
Cc1ccc(NC(=O)ON=C2CCCC2)cc1,-13.3,95.0*,-13.9
SMILES,Yeast lifespan up,Yeast growth inh,S1P3 antagonist
Cc1ccc(C)n1-n1cnc2sc(-c3ccccc3)cc2c1=O,-10.1,-76.6,19.8
CSC1=NSC2=NC(=O)/C(=C\c3coc4ccccc4c3=O)C(=N)N12,20.6,69.6*,7.1
Cc1ccc2c(c1)C(=NC1CCCCC1)c1cc3ccccc3nc1-2,-9.2,59.7*,-2.9
Cc1ccccc1NC(=O)CC(O)(C(F)(F)F)C(F)(F)F,31.9*,-19.7,.
CSc1ccc(/C=N/N2CCN(Cc3ccccc3)CC2)cc1,.,.,-4.7
Cc1onc(-c2ccccc2)c1C1=N/C(=C\c2ccccc2F)C(=O)O1,.,.,-1.9
CC(C)Cn1c(=O)c(C(=O)Nc2cnccn2)c(O)c2ccccc21,67.8*,-23.4,-0.4
COc1cccc(C(=O)NC(C)c2ccc(Br)cc2)c1 (stereo unspecified),5.8,-20.5,13.3
CCc1ccc(S(=O)(=O)NCc2cn3ccsc3n2)s1,-3.8,18.0,4.7
COc1ccc(OC)c2c1C(=O)C(Cl)=C(Cl)C2=O,.,.,31.2*
CC1CN(CC(=O)Nc2ccccc2Sc2ccccc2)CC(C)O1 (stereo unspecified),26.9*,3.6,-24.8
O=C(c1c[nH]c(C(=O)C(Cl)(Cl)Cl)c1)c1ccccc1Cl,90.2*,67.3*,.
CC(C)OCCCNC(=O)CN1C(=O)/C(=C/c2ccccc2)Sc2ccccc21,0.2,-32.9,1.6
COc1ccc(NS(=O)(=O)c2cccc(-c3nnc4n3CCCCC4)c2)cc1,-8.8,-14.7,.
COCCN1CC(=O)N(c2cccc(C)c2C)C(c2ccc(Cl)cc2)C1=O (stereo unspecified),-4.5,-44.9,-37.8
O=C(CCCc1cccs1)Nc1ccc2c(c1)OCO2,.,.,-13.8
S=C1N[C@H]2CCCC[C@@H]2N1,.,.,-1.4
Oc1ccc2ccccc2c1C=NC1CCCCC1,.,.,-24.0
COc1ccc(C(=O)Oc2cc(OC)cc(OC)c2C(C)=O)cc1,-2.2,-10.1,-5.8
CCCCCC/C(=N/O)c1ccccn1,-19.2,99.8*,8.5
